Measured values from different studies.
Compare with care: the assays were run in different laboratories.
Target: Cyclin-dependent kinase 2 homolog (CRK2, Plasmodium falciparum, UniProt P61075)

Cc1cnn2ncc(-c3ccnc(N(C)C)n3)c2c1 — remaining binding (binding; 1 µM): 82%
C=CC(=O)N1CCC(C(=O)NCC(=O)N2CCN(c3nc(-c4cnc(N)nc4C(F)F)nc(N4CCOCC4)n3)CC2)CC1 — remaining binding (binding, competition with immobilised ligand; 1 µM): 65%
FC(F)(F)Oc1cccc(-c2cnc3ccc(-c4ccncc4)nn23)c1 — remaining binding (cell-free assay, competition with immobilised ligand; 5 µM): 87%
Nc1ncnc2occ(-c3ccc(NC(=O)Nc4cc(C(F)(F)F)ccc4F)cc3)c12 — remaining signal (cell-free assay, inhibitor; 20 µM): 60%
O=C(NCC1CCOCC1)c1n[nH]cc1NC(=O)c1c(F)cccc1F — remaining binding (binding, competition with immobilised ligand; 1 µM): 100%
COc1cnc(Nc2cccc(S(N)(=O)=O)c2)nc1N1CCN(c2ccccc2)C(=O)C1 — remaining binding (binding, competition with immobilised ligand; 1 µM): 100%
C[C@@H](c1ccc(-n2cnc3c(N)ncnc32)cc1)N1CCc2nn(C)c(Cc3ccccc3)c2C1=O — remaining binding (binding, competition with immobilised ligand; 0.1 µM): 83%
Nc1ncc2c(n1)-c1c([nH]c3ccc(C#CC4CC4)cc13)CCCC2 — remaining binding (binding, competition with immobilised ligand; 1 µM): 100%
O=C(Nc1c[nH]nc1C(=O)NC1CCNCC1)c1cc(F)cc(F)c1 — remaining binding (binding, competition with immobilised ligand; 1 µM): 89%
CCN1CCN(Cc2ccc(C(=O)Nc3ccc(C)c(Oc4ccc5c(c4)CC(=O)N5)c3)cc2C(F)(F)F)CC1 — remaining binding (binding, competition with immobilised ligand; 1 µM): 100%
Cc1nn(C)cc1-c1nc2c(N3CCN(Cc4ccc(Cl)cc4)CC3)c(Cl)cnc2[nH]1 — remaining binding (binding, competition with immobilised ligand; 1 µM): 100%
c1cncc(-c2cccc(Nc3nccc(NC4CCCCC4)n3)c2)c1 — remaining binding (binding, competition with immobilised ligand; 10 µM): 100%
CNC(=O)[C@@H]1CC[C@@H](n2c(-c3ccc4cnccc4c3)nc3ccc(C(=O)NCc4cccc(C(N)=O)c4)cc32)C1 — remaining binding (binding, competition with immobilised ligand; 1 µM): 99%
N[C@@H]1CCN(c2nccc(-c3cnn4ncccc34)n2)C1 — remaining binding (binding; 1 µM): 84%
Cc1ccc(-c2cnc([C@@]3(O)CC[C@H](C(=O)O)C(C)(C)C3)s2)cc1Nc1cccc(C(F)(F)F)n1 — remaining binding (binding, competition with immobilised ligand; 1 µM): 33%
CN(C)c1nccc(-c2cnc3ncccn23)n1 — remaining signal (cell-free assay; 1 µM): 72%
Cc1ccc(C(=O)Nc2ccc(CN3CCN(C)CC3)c(C(F)(F)F)c2)cc1C#Cc1cnc2cccnn12 — remaining activity (enzyme activity, inhibitor; 23.5 nM): 94%
